Published values collected from several papers.
Each line is one published result; the experiments were not run side by side.
Target: Mitogen-activated protein kinase kinase kinase 7 (MAP3K7, Homo sapiens, UniProt O43318)
Sequence (O43318 1-606, as in one of the studies): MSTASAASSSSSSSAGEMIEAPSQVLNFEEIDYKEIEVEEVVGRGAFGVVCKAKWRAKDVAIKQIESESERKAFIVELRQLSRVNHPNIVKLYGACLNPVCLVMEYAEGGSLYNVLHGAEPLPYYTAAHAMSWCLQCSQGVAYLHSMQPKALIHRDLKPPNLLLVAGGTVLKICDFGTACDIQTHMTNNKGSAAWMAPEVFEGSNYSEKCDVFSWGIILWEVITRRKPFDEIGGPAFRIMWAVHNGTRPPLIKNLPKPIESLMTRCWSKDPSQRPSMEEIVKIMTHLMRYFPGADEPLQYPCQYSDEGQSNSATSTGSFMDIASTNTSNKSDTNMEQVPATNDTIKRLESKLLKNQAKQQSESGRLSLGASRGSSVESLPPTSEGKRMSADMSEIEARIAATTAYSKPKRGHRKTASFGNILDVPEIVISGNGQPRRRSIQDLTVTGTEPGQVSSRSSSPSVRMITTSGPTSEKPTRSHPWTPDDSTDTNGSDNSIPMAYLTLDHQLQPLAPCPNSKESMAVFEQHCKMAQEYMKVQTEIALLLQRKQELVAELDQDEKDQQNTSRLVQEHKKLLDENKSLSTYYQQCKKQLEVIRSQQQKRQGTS

SMILES	effect on	action	method	tested at	quantity	value
Cc1cnc(NC2CCOCC2)nc1-n1cnc(C(=O)NC(CN)c2cc(F)cc(Cl)c2)c1 (stereo not drawn)	enzyme activity	inhibitor	radiometric	1 µM	remaining activity	98%
Cc1ccc(C(=O)Nc2ccc(CN3CCN(C)CC3)c(C(F)(F)F)c2)cc1C#Cc1cnc2cccnn12	enzyme activity	inhibitor	–	23.5 nM	remaining activity	3.3%
CN(c1ccnc(CNc2nc(Nc3ccc4c(c3)CC(=O)N4)ncc2C(F)(F)F)n1)S(C)(=O)=O	cell-free assay	–	competition with immobilised ligand	1 µM	remaining binding	48%
O=C1Nc2ccc(Cl)cc2C1=Cc1cc(Cl)c(O)c(Cl)c1	cell-free assay	–	–	0.5 µM	remaining signal	86.8%
COc1cc(/C=C/C(=O)CC(=O)/C=C/c2ccc(O)c(OC)c2)ccc1O	enzyme activity	inhibitor	–	1 µM	activity vs control	102%
O=C(Nc1cnn(-c2csc(C(=O)NC3COC3)c2)c1)Nc1c(F)cccc1Cl	enzyme activity	inhibitor	–	5 µM	remaining activity	109%
CNC(=O)c1cc(Oc2ccc(NC(=O)Nc3ccc(Cl)c(C(F)(F)F)c3)cc2)ccn1	cell-free assay	–	–	0.5 µM	remaining signal	101%
CCCCNc1ncc2c(-c3ccc(F)cc3)nn(C[C@H]3CC[C@H](N)CC3)c2n1	target engagement in cells	inhibitor	chemoproteomics	20 mM	inhibition	16%
CC(C)c1ccc(NC(=O)c2cccs2)c(-c2nc3ccccc3[nH]c2=O)c1	enzyme activity	inhibitor	–	1 µM	activity vs control	106%
CCCS(=O)(=O)Nc1ccc(F)c(C(=O)c2c[nH]c3ncc(-c4ccc(Cl)cc4)cc23)c1F	enzyme activity	inhibitor	–	1 µM	inhibition	< 10%
O=C(NC[C@@H]1[C@H]2CN(C(=O)OCc3cc(C(F)(F)F)cc(C(F)(F)F)c3)C[C@@H]12)c1ccc2[nH]nnc2c1	cell-free assay	–	competition with immobilised ligand	1 µM	remaining binding	94%
Cc1ccc(C(=O)NCc2ccsc2)cc1C#Cc1cn(C(C)C)c2ncnc(N)c12	enzyme activity	inhibitor	–	1 µM	activity vs control	112%
Cc1nc(C2CCN(C(=O)c3ccc(OC(F)(F)F)cc3N)CC2)c2ncc(N3CCN(C)CC3)cc2n1	cell-free assay	–	competition with immobilised ligand	1 µM	remaining binding	100%
c1ccc(CNc2nc(N3CCOc4ccccc43)nc3c2CCCC3)cc1	target engagement in cells	inhibitor	chemoproteomics	20 mM	inhibition	-10.3%
COc1cc(Nc2cnc(C#N)c(O[C@H](C)CN(C)C)n2)ncc1-c1cnn(C)c1	enzyme activity	inhibitor	radiometric	10 µM	remaining activity	53%
CCN(CC)CCNC(=O)c1c(C)[nH]c(/C=C2\C(=O)Nc3ccc(F)cc32)c1C	enzyme activity	inhibitor	–	0.3 µM	inhibition	52%
CO[C@@H](C)c1c(Nc2ccc([C@H](N(C)C(=O)C3CCS(=O)(=O)CC3)C(F)(F)F)cc2)cnc2cc(Cl)nn12	cell-free assay	–	competition with immobilised ligand	1 µM	remaining binding	89%
N#CCCc1ccc2c(c1)-c1[nH]c3ccc([N+](=O)[O-])cc3c1CC(=O)N2	cell-free assay	–	–	0.5 µM	remaining signal	38.1%
O=C(Nc1cnn(-c2csc(C(=O)NC3COC3)c2)c1)Nc1ccccc1Cl	enzyme activity	inhibitor	–	5 µM	remaining activity	98%
CCCOc1ccc([C@H]2[C@H](C(=O)O)[C@@H](c3ccc4c(c3)OCO4)CN2CC(=O)Nc2c(CC)cccc2CC)cc1	cell-free assay	–	competition with immobilised ligand	1 µM	remaining binding	100%
CCCOc1ccc(OC)c(F)c1C(=O)c1ccc(C(=O)N[C@@H]2CNC[C@H]2NC(=O)c2ccc3[nH]ncc3c2)cc1	enzyme activity	inhibitor	–	10 µM	remaining activity	106%
Cc1nccc(COC(=O)N2C[C@@H]3[C@@H](CNC(=O)c4ccc5[nH]nnc5c4)[C@@H]3C2)n1	cell-free assay	–	competition with immobilised ligand	1 µM	remaining binding	75%
Cc1ccc(Nc2nccc(N(C)c3ccc4c(C)n(C)nc4c3)n2)cc1S(N)(=O)=O	enzyme activity	inhibitor	–	10 µM	inhibition	-4%
CS(=O)(=O)N1CCCC(NC(=O)[C@H](CCC2CCCCC2)NC(=O)c2ccc(CNC(=O)c3cnc4ccccn34)cc2)C1 (stereo partly drawn)	cell-free assay	–	competition with immobilised ligand	0.1 µM	remaining binding	94%
FC(F)(F)Oc1cccc(-c2cnc3ccc(-c4ccncc4)nn23)c1	enzyme activity	inhibitor	radiometric	5 µM	activity vs control	58%
Cc1cc(-n2nc(Cc3cc(F)cc(C(F)(F)F)c3)nc2C)ccc1C(N)=O	cell-free assay	–	competition with immobilised ligand	1 µM	remaining binding	100%
FC(F)c1nc2ccccc2n1-c1nc(N2CCOCC2)nc(N2CCOCC2)n1	enzyme activity	inhibitor	–	10 µM	remaining activity	97%
